An excerpt weighted towards active compounds, which were near 2.1% of everything screened.
SUMO1-SIM PPI: modulators of SUMO1 protein-protein interactions, primary screen, biochemical, uHTS; Small ubiquitin-related modifier 1 (Homo sapiens), P63165; SUMO1 binding to a labelled peptide, TR-FRET, 1 h; inhibition, % at 20 µM; 360,000 tested, 0.33% active; in the data active means inhibition above about 37%
Target sequence (P63165 whole entry, looked up): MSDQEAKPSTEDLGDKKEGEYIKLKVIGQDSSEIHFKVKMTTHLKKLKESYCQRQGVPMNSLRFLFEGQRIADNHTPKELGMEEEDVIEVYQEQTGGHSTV
GRK2 inh: compounds blocking aptamer binding on GRK2 – biochemical, human GRK2, bead flow cytometry, HTS, primary screen | 330,000 tested, 0.59% active | AID 488847, 2010 | FAM-aptamer displacement from GRK2 | Beta-adrenergic receptor kinase 1 (Homo sapiens), P25098 | inhibition of aptamer binding, % at 10 µM;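 active means inhibition of aptamer binding above 40%, roughly 3 SD of noise, on plates passing a quality check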;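 further: median bead fluorescence of bound FAM aptamer so fluorescent compounds give negative values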
Scp-1 inhibitor: Scp-1 phosphatase inhibitors, primary screen, biochemical, colorimetric, uHTS | Recombinant Scp1, phosphopeptide, malachite green phosphate absorbance | inhibition, % at 20 µM | AID 493091, 2011 | Carboxy-terminal domain RNA polymerase II polypeptide A small phosphatase 1 (Homo … | 340,000 tested, 0.88% active;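 active means inhibition above about 50% at 20 µM, limit read from the data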;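 further: plate controls were DMSO wells with enzyme for no effect and wells lacking enzyme for full effect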
Target sequence (Q9GZU7 76-261 limits assumed): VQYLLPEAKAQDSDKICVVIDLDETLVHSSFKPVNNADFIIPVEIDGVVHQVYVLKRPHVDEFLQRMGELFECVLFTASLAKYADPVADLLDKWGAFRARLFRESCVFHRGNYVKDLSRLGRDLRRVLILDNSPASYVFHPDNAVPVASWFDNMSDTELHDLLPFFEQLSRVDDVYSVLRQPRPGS
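Assay system: SCP-1 catalytic fragment, aa 76-261 | Buffer or medium: Tris acetate buffer pH 5.5 with MgCl2 and Tween-20 | Compound: One concentration, 20 µM, with 1.0% DMSO | Also added: Phospho 17-mer peptide substrate | Signal: Absorbance at 630 nm | Incubation: 45 min enzyme reaction at room temperature | Measure: % inhibition of SCP-1 phosphate liberation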
STEP inh: STEP phosphatase inhibitors, primary screen, biochemical, fluorescence intensity, uHTS; Tyrosine-protein phosphatase non-receptor type 5 (Homo sapiens), P54829; recombinant STEP, OMFP fluorogenic substrate; inhibition, % at 20 µM; 360,000 tested, 0.25% active; AID 588621, 2011;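 active means inhibition at 20 µM, scaled per plate between control wells, above about 37%, limit read from the data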;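 further: 0% = DMSO with enzyme and substrate and 100% = substrate only without enzyme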
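System: STEP phosphatase, cell-free reaction; Buffer or medium: Bis-Tris pH 6.0 buffer with DTT, detergent; Incubation: 20 min at room temperature, dark; Measured by: fluorescence, 480/540 nm.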
DNMT1 inh: human DNMT1 methyltransferase inhibitors, primary screen, biochemical, molecular beacon, fluorescence, HinP1I cleavage, uHTS. 360,000 tested, 0.83% active. DNA (cytosine-5)-methyltransferase 1 (Homo sapiens), P26358. inhibition (reported as % activation of signal), % at 10 µM. AID 588458, 2011; in the data active means inhibition above about 50%
LMPTP inh: LMPTP phosphatase inhibitors, primary screen, biochemical, fluorescence intensity, uHTS; inhibition, % at 20 µM; AID 651560, 2012; recombinant LMPTP-A, OMFP fluorogenic substrate; Low molecular weight phosphotyrosine protein phosphatase (Homo sapiens), P24666; 360,000 tested, 0.22% active;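 active means compounds that cut the enzyme signal by at least half of the control window in the single-dose screen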;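 further: plate controls were DMSO wells with enzyme plus substrate for no effect and substrate without enzyme for full effect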
Target sequence (P24666 whole entry, looked up): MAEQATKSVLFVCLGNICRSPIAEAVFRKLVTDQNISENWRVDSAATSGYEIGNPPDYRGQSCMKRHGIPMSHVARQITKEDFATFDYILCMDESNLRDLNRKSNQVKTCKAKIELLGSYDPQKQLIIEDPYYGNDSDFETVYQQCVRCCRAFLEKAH
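Assay system: LMPTP-A enzyme. Input: 0.625 nM LMPTP-A final. Probe or stimulus: 400 µM OMFP. Compound dosing: single 20 µM dose. Schedule: 50 min dark incubation at room temperature. Detection: fluorescence intensity of OMFP turnover product. Read-out: percent inhibition versus substrate-only and uninhibited controls. Benchmarks: no-enzyme low control, uninhibited high control.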
Scp-1 conf: Scp-1 phosphatase inhibitors, retest, confirmation, biochemical, colorimetric, single concentration; shares compounds with Scp-1 inhibitor; recombinant SCP-1 catalytic domain, phosphate release, malachite green absorbance; inhibition, % at 20 µM; 2,500 tested, 61% active;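 further: plate controls were DMSO with enzyme for no effect and buffer wells lacking enzyme for full effect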
MG interference: colorimetric readout interference by compounds, confirmation, artefact control for Scp-1 inhibitor project, biochemical, single concentration; shares compounds with Scp-1 inhibitor; Colorimetric interference counterscreen, malachite green absorbance 630 nm; apparent inhibition (interference), % at 20 µM; 2,500 tested, under 10 active; AID 540313, 2011;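 further: compounds added after enzyme reaction finished so only phosphate colour detection is probed; plate controls were DMSO wells with completed Scp-1 reaction for no effect and substrate wells lacking enzyme for full effect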
Scp1 DSF: Scp-1 binding by thermal shift, confirmation, orthogonal assay for Scp-1 inhibitor project, biophysical, differential scanning fluorimetry; AID 540329, 2011; 1,500 tested, 25% active; Recombinant SCP1, Sypro Orange thermal shift Tm; thermal shift relative to vanadate control, % at 40 µM; shares compounds with Scp-1 inhibitor;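 active means substances whose mean melting-temperature shift, as a percentage of the reference inhibitor's shift, reaches about 5.3%, limit read from the data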;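 further: 0% = Tm of DMSO wells and 100% = Tm with sodium orthovanadate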
The depositor's hits bear a star; . = no result given.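 How the source made its calls, unless noted: active means inhibition of at least 30% at 20 µM; inactive means the rest.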

SMILES	SUMO1-SIM PPI	GRK2 inh	Scp-1 inhibitor	STEP inh	DNMT1 inh	LMPTP inh	Scp-1 conf	MG interference	others
O=C(NCc1ccccn1)c1ccc2c(=O)n(CCc3ccccc3)c(=O)[nH]c2c1	-4	2	27	1	-3	0	.	.
N#Cc1cc2c(nc1SCC(=O)Nc1sc3c(c1C#N)CCC3)CCC2	-1	0	6	-1	6	1	.	.
CCCC(=O)Nc1ccc2nc(SCC(=O)Nc3nccs3)sc2c1	0	0	102*	-3	0	-3	1	-4
COc1cccc(N=Nc2c(=O)[nH]n3c(=O)cc(C)[nH]c23)c1	-26	5	9	2	-3	4	.	.
O=C(CSc1ccsc1[N+](=O)[O-])N1CCN(c2ccccc2)CC1	-19	1	64*	7	41	9	76*	-6	Scp1 DSF=5
O=C(CSc1nc2sccc2c(=O)[nH]1)N1CCN(c2ccccc2)CC1	3	2	109*	0	17	5	59*	-11	Scp1 DSF=-12
COc1ccc2c(c1)c(=O)oc1cc(OCC(=O)N3CCCC(C)C3)ccc12 (stereo not given)	8	5	33	9	13	4	.	.
COc1ccc(CNC(=O)CCCn2nc(C)c([N+](=O)[O-])c2C)cc1OC	-1	1	-1	-2	0	-1	.	.
CCOC(=O)c1sc(NC(=O)C2C3C=CC(C3)C2C(=O)O)nc1C (stereo not given)	-2	16	54*	22	24	-1	42*	-11	Scp1 DSF=-1
CCOC(=O)/C=C1\CN(Cc2cc(OC)c(OC)c(OC)c2)S(=O)(=O)c2ccc(C(F)(F)F)cc21	0	0	88*	0	9	3	57*	-24	Scp1 DSF=0
COc1cccc(NC(=O)c2cc(-c3ccco3)nc3ccccc23)c1	2	0	66*	8	17	4	31*	-6	Scp1 DSF=2
O=C(NC1CCCC1)c1ccc2nc[nH]c2c1	-1	3	-2	-3	-6	-2	.	.
CS(=O)(=O)c1ccc(C(=O)Nc2ccc(N3CCCC3)cc2)c(Cl)c1	-4	1	-7	-4	-4	0	.	.
CCOc1ccccc1NC(=O)Cn1cnc2c(nnn2-c2cccc(OC)c2)c1=O	22	0	71*	8	3	0	58*	-16	Scp1 DSF=-19
COCCCN(C(=O)CCOc1ccccc1C)c1c(N)n(Cc2ccccc2)c(=O)[nH]c1=O	5	2	-1	-1	-9	1	.	.
CN(C)c1ccc(/C=N/NC(=O)c2cc(=O)[nH]c3ccccc23)cc1	-17	2	0	0	1	3	.	.
O=C(CSc1ccc2nnc(-c3ccccc3)n2n1)NCc1ccco1	3	4	55*	11	2	0	17	-24
Cc1ccccc1Nc1nnc(SCC(=O)NC(=O)Nc2ccc3c(c2)OCCO3)s1	.	1	.	.	.	.	.	.
O=C(Nc1ccc(N2CCN(c3ncccc3C(F)(F)F)CC2)nc1)c1cccs1	10	0	-5	0	-7	2	.	.
CC(C)CC(N)c1csc(NC(=O)c2cc(C(C)(C)C)nn2Cc2ccccc2)n1 (stereo not given)	-124	.	.	0	-1	0	.	.
CCCCNc1nnc(Cc2ccc(Cl)cc2)c(=O)[nH]1	8	1	97*	28	30	5	76*	-11	Scp1 DSF=-2
Oc1c(Br)cc(/C=N/n2c(-c3ccccc3)n[nH]c2=S)cc1Br	21	2	56*	12	2	0	80*	-11	Scp1 DSF=9.1*
Cc1cccc(C)c1NC(=O)NC1(C(=O)N2CCN3CCCC3C2)CCCCC1 (stereo not given)	6	0	70*	0	2	-1	-17	-13
CCOc1ccc(CNC(=O)Cn2nc(C)c3c(C)n(-c4ccc(C)cc4)nc3c2=O)cc1	5	0	85*	16	19	12	62*	-13	Scp1 DSF=-21
CC(=O)N(c1ccccc1)c1c(F)c(F)c(F)c(F)c1F	-1	2	61*	-2	0	-1	-8	-13
SMILES	SUMO1-SIM PPI	GRK2 inh	Scp-1 inhibitor	STEP inh	DNMT1 inh	LMPTP inh	Scp-1 conf	MG interference	others
O=C(C1COc2ccccc2O1)N1CCN(c2ccc(C(F)(F)F)cn2)CC1 (stereo not given)	-1	0	87*	-2	3	1	-12	-19
COc1ccc(C(=O)N(CN2CCCC2=O)c2ccc(C)cc2)cc1	2	0	-9	0	-4	0	.	.
O=C(O)C(Cc1cn[nH]n1)=NO	-5	0	57*	2	1	-1	-12	-11
CN1CCN(c2ncnc3c2ncn3[C@H]2CN(C)C[C@@H](CO)O2)CC1	-5	.	.	1	4	-2	.	.
O=C(N/N=C/C=C\c1ccco1)c1ccccn1	-10	4	52*	1	21	3	39*	-7	Scp1 DSF=5
Cc1[nH]c2ccccc2c1N=Nc1cc(C(=O)O)cc(C(=O)O)c1	-14	0	52*	4	4	1	-7	-19
C[C@@H]1CN([C@@H](C)CO)C(=O)Cc2cc(NS(=O)(=O)c3cn(C)cn3)ccc2O[C@@H]1CN(C)C(=O)Nc1ccccc1	3	0	88*	3	2	0	62*	-8	Scp1 DSF=-4
CC1CN(C(=O)CSc2nc(N)c(NC(=O)c3ccc(C(F)(F)F)cc3)c(=O)[nH]2)CC(C)O1 (stereo not given)	3	.	.	-2	6	-2	.	.
Cc1ccc(NC(=O)C2(C)CCN2C(=O)CC(c2ccccc2)c2ccccc2)cc1 (stereo not given)	1	.	.	0	-5	3	.	.
